Experiment [1] addresses Proteasome Macropain subunit (Homo sapiens) (UniProt P49721). Description: Inhibition of human 20S constitutive proteasome beta-2 at 50 uM using BocLRR-AMC as substrate incubated for 15 mins measured for 45 mins by fluorescence assay relative to control. The essentials:
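Purified human 20S proteasome (cCP or iCP), 0.3 nM, preincubated 15 min with compound (0.001-50 μM) in pH 8 buffer of 20 mM Tris-HCl, 10% glycerol, 0.005% Triton X-100, 2% DMSO. Then Boc-LRR-AMC at 50 μM was added. AMC fluorescence (ex 360/em 460 nm) was followed 45 min at 37 °C. Activity is relative to an untreated control.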

Experiment [2] concerns the target T1, Proteasome subunit beta type-8 (Homo sapiens) (UniProt P28062).
T1 sequence (whole entry): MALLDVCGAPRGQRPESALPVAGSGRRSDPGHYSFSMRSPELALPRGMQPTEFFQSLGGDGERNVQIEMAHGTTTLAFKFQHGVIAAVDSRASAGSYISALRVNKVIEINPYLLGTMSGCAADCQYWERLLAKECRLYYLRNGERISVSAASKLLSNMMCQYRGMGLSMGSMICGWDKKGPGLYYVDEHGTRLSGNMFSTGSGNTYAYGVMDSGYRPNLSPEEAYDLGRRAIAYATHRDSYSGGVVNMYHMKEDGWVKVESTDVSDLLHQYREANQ
The experiment is described as follows: Inhibition of human 20S immunoproteasome beta-5 at 50 uM using Suc-LLVY-AMC as substrate incubated for 15 mins measured for 45 mins by fluorescence assay relative to control. The method, boiled down: (§1)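 Human 20S cCP or iCP (0.3 nM) was exposed to compound (0.001-50 μM) for 15 min in pH 8 buffer of 20 mM Tris-HCl, 10% glycerol, 0.01% SDS, 2% DMSO. Suc-LLVY-AMC at 20 μM followed. Fluorescence (ex 360/em 460 nm) was read 45 min at 37 °C versus untreated enzyme.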

Experiment [3] addresses T2, Proteasome subunit beta type-9 (Homo sapiens) (UniProt P28065).
T2 sequence (whole entry): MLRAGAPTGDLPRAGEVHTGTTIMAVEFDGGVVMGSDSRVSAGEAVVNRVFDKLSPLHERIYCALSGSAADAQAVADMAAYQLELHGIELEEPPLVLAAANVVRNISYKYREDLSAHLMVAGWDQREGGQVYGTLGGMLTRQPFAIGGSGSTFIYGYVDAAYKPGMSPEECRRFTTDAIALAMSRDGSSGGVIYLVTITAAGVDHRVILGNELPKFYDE
Description: Inhibition of human 20S immunoproteasome beta-1 at 50 uM using Ac-PAL-AMC as substrate incubated for 15 mins measured for 45 mins by fluorescence assay relative to control. The essentials: (§2)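 Human 20S immunoproteasome (0.3 nM) was given 15 min with compound (0.001-50 μM) in pH 8 buffer of 20 mM Tris-HCl, 10% glycerol, 0.01% SDS, 2% DMSO. Ac-PAL-AMC at 50 μM was the substrate. Fluorescence (ex 360/em 460 nm) was followed 45 min at 37 °C relative to control.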

Experiment [4] has as its target T3, Proteasome subunit beta type-9 (Homo sapiens, UniProt P28065).
T3 sequence (P28065 whole entry): T2 sequence (whole entry)
The experiment is described as follows: Inhibition of human 20S immunoproteasome beta-1 using Ac-PAL-AMC as substrate incubated for 15 mins measured for 45 mins by fluorescence assay. The method, boiled down: as §2

The target of experiment [5] is T4, Proteasome Macropain subunit MB1 (Homo sapiens) (UniProt P28074).
T4 sequence (whole entry): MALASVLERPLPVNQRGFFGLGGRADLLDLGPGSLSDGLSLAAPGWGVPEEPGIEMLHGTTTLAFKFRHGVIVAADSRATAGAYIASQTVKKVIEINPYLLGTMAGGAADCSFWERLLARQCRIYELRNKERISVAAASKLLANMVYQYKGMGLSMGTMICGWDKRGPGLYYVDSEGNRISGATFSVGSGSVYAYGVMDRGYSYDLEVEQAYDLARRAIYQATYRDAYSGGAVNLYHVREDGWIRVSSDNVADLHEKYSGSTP
Description: Inhibition of human 20S constitutive proteasome beta-5 at 50 uM using Suc-LLVY-AMC as substrate incubated for 15 mins measured for 45 mins by fluorescence assay relative to control. The essentials: as §1

Experiment [6] concerns the target T5, Proteasome Macropain subunit MB1 (Homo sapiens, UniProt P28074).
T5 sequence (P28074 whole entry): T4 sequence (whole entry)
The experiment is described as follows: Inhibition of human 20S constitutive proteasome beta-5 using Suc-LLVY-AMC as substrate incubated for 15 mins measured for 45 mins by fluorescence assay. The essentials:
as §1

In experiment [7] the target is T6, Proteasome component C5 (Homo sapiens) (UniProt P20618).
T6 sequence (whole entry): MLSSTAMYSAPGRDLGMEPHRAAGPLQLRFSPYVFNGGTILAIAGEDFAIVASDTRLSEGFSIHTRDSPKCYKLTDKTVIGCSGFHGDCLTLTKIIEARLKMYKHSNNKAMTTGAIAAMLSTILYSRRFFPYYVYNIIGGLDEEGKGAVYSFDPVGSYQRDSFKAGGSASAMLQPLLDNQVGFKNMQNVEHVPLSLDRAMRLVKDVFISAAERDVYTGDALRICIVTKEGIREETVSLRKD
Description: Inhibition of human 20S constitutive proteasome beta-1 at 50 uM using Z-LLE-betaNA as substrate incubated for 15 mins measured for 45 mins by fluorescence assay relative to control. The essentials: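 Human 20S constitutive proteasome, 0.3 nM, was preincubated 15 min with compound (0.001-50 μM) in pH 8 Tris-HCl 20 mM, 10% glycerol, 0.01% SDS, 2% DMSO. Z-LLE-βNA at 50 μM was added. βNA fluorescence (ex 340/em 404 nm) was monitored 45 min at 37 °C against an untreated control.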

For experiment [8], the target named is T7, Proteasome subunit beta type-10 (Homo sapiens) (UniProt P40306).
T7 sequence (whole entry): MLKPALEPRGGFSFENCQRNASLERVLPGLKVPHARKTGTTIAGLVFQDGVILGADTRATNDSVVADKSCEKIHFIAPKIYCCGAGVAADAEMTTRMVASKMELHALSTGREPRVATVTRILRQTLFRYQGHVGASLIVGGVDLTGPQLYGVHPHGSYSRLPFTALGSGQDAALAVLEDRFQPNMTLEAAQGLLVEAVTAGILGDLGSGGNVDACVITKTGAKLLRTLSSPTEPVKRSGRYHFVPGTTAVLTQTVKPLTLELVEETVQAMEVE
Description: Inhibition of human 20S immunoproteasome beta-2 at 50 uM using BocLRR-AMC as substrate incubated for 15 mins measured for 45 mins by fluorescence assay relative to control.

Experiment [9] deals with T8, Proteasome subunit beta type-10 (Homo sapiens, UniProt P40306).
T8 sequence (P40306 whole entry): T7 sequence (whole entry)
The experiment is described as follows: Inhibition of human 20S immunoproteasome beta-2 using BocLRR-AMC as substrate incubated for 15 mins measured for 45 mins by fluorescence assay.

In experiment [10] the target is T9, Proteasome subunit beta type-8 (Homo sapiens, UniProt P28062).
T9 sequence (P28062 whole entry): T1 sequence (whole entry)
The experiment is described as follows: Inhibition of human 20S immunoproteasome beta-5 using Suc-LLVY-AMC as substrate incubated for 15 mins measured for 45 mins by fluorescence assay. The essentials:
as §1

Calls of active or inactive are those of the source. The rule behind the calls is not given here.

What is called inhibition is the percentage by which the read-out fell short of the control. As a reminder, the IC50 is the concentration needed to halve the response being measured.

Sequence of Proteasome Macropain subunit (Homo sapiens) (P49721 whole entry): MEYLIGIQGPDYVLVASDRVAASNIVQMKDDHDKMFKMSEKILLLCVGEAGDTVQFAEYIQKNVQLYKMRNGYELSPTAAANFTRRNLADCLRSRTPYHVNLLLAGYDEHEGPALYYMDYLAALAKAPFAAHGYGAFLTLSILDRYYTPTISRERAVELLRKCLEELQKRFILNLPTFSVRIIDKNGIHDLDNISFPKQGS

Regarding `C[C@H](NC(=O)[C@H](Cc1ccc(OCc2ccccc2)cc1)NC(=O)OC(C)(C)C)C(=O)N[C@@H](C[C@]1(O)C(=O)Nc2ccccc21)C(=O)NCC1CCCCC1`, the inhibition in experiment [1], in [2], in [3], in experiment [5], in experiment [7] and in experiment [8] was greater than 85% in each case. Besides, the IC50 in experiment [4] was found to be 4.8 µM; in experiment [6], 4.3 µM; in experiment [9], 16 µM; in experiment [10], 5.2 µM.

On to `C[C@H](NC(=O)[C@H](Cc1ccc(OCc2ccccc2)cc1)NC(=O)OC(C)(C)C)C(=O)N[C@@H](C[C@]1(O)C(=O)Nc2ccccc21)C(=O)NC(c1ccccc1)c1ccccc1`, for which the inhibition was 30% in experiment [1]; greater than 85% in [2]; greater than 85% in experiment [3]; greater than 85% in experiment [5]; greater than 85% in [7]. Moreover, the results for the IC50 in experiment [4], in experiment [6] and in experiment [10] were 4 µM, 1.74 µM and 2.7 µM, respectively. The inhibition result in experiment [8] is “inactive”.

For the compound `C[C@H](NC(=O)[C@H](Cc1ccc(OCc2ccccc2)cc1)NC(=O)OC(C)(C)C)C(=O)N[C@@H](C[C@]1(O)C(=O)Nc2ccccc21)C(=O)NCCC(=O)O`, the inhibition is greater than 85% in experiment [1]; 14% in [2]; 17% in experiment [3]; 18% in [5]; 19% in experiment [7]; greater than 85% in experiment [8]. This compound also registered an IC50 in experiment [9] of 22 µM.

For `C[C@H](NC(=O)[C@H](Cc1ccc(OCc2ccccc2)cc1)NC(=O)OC(C)(C)C)C(=O)N[C@@H](C[C@]1(O)C(=O)N(C)c2ccccc21)C(=O)NCc1ccccc1`, the inhibition is 19% in [1]; greater than 85% in experiment [2]; greater than 85% in experiment [3]; greater than 85% in experiment [5]; greater than 85% in experiment [7]; 27% in [8]. For the same compound, the IC50 came to 10.3 µM in experiment [4], 5.1 µM in experiment [6] and 3.93 µM in experiment [10].

As to `C[C@H](O)[C@@H](NC(=O)OCc1ccccc1)C(=O)N[C@@H](C[C@]1(O)C(=O)Nc2ccccc21)C(=O)NCc1ccccc1`, the inhibition entry in experiment [1] and in experiment [8] was “inactive” in each case. In addition, the inhibition in experiment [2] is greater than 85%; in experiment [3], greater than 85%; in [5], greater than 85%; in experiment [7], 20%. The IC50 in [4] worked out at 24.6 µM; in experiment [6] it was 0.88 µM; in [10] it was 0.572 µM.

With `C[C@H](NC(=O)OCc1ccccc1)C(=O)N[C@@H](C[C@]1(O)C(=O)Nc2ccccc21)C(=O)NCc1ccccc1`, the inhibition entry in experiment [1], in [7] and in experiment [8] was “inactive” throughout. For the same compound, the inhibition in [2], in [3] and in experiment [5] was greater than 85% in each case. Also, the IC50 worked out at 45 µM in experiment [4], 5.1 µM in experiment [6] and 3.96 µM in experiment [10].

On to `NC(=O)C[C@H](NC(=O)OCc1ccccc1)C(=O)N[C@@H](C[C@]1(O)C(=O)Nc2ccccc21)C(=O)NCc1ccccc1`, for which the inhibition entry in experiment [1], in [3], in [7] and in experiment [8] was “inactive” in each case. Besides, the inhibition in experiment [2] and in experiment [5] was greater than 85% throughout. The IC50 in [6] came out at 0.36 µM; in experiment [10], 0.42 µM.

As to `C[C@H](NC(=O)[C@H](Cc1ccc(OCc2ccccc2)cc1)NC(=O)OC(C)(C)C)C(=O)N[C@@H](C[C@]1(O)C(=O)Nc2ccccc21)C(=O)NCCC1CCCCC1`, the inhibition was 36% in experiment [1]; greater than 85% in [2]; greater than 85% in [3]; greater than 85% in experiment [5]; greater than 85% in experiment [7]; 19% in experiment [8]. The IC50 was determined as 3.5 µM in [4], 2.8 µM in experiment [6] and 2.7 µM in experiment [10].

In the case of `C[C@H](NC(=O)[C@H](Cc1ccc(OCc2ccccc2)cc1)NC(=O)OC(C)(C)C)C(=O)N[C@@H](C[C@]1(O)C(=O)Nc2ccccc21)C(=O)NCCc1ccccc1`, the inhibition is 45% in [1]; greater than 85% in [2]; greater than 85% in experiment [3]; greater than 85% in experiment [5]; greater than 85% in [7]; 26% in experiment [8]. Further, the IC50 in experiment [4] came out at 7.31 µM; in [6] it was 6 µM; in experiment [10], 6.5 µM.

Consider `COC(=O)CCNC(=O)[C@H](C[C@]1(O)C(=O)Nc2ccccc21)NC(=O)[C@H](C)NC(=O)[C@H](Cc1ccc(OCc2ccccc2)cc1)NC(=O)OC(C)(C)C`, for which the inhibition in [1] is 14%; in [2], 31%; in experiment [3] it was 17%; in [5], greater than 85%; in experiment [7] it was 15%; in [8] it was greater than 85%. The IC50 in experiment [6] stood at 64 µM; in experiment [9], 106 µM.

On to `C[C@H](NC(=O)[C@H](Cc1ccc(OCc2ccccc2)cc1)NC(=O)OC(C)(C)C)C(=O)N[C@@H](C[C@@]1(O)C(=O)N(C)c2ccccc21)C(=O)NCc1ccccc1`, for which the inhibition in experiment [1] was 56%; in experiment [2], greater than 85%; in [3], greater than 85%; in [5], greater than 85%; in experiment [7], greater than 85%; in experiment [8] it was 18%. Also, the IC50 in [4] amounted to 8.9 µM; in [6], 6.8 µM; in [10], 6.1 µM.

The values above are taken from ChEMBL document CHEMBL4251654, “Structure-based design of human immuno- and constitutive proteasomes inhibitors” (Eur J Med Chem, 2018).
